The text below walks through data of ChEMBL document CHEMBL4004830 (J Med Chem, 2017).

One may read the GI50 as the concentration that inhibits growth by half. High values mean lower sensitivity of the cells, low ones greater sensitivity of the cells.

One assay has as its system MV4-11. Description: Growth inhibition of human MV4-11 cells after 72 hrs by resazurin assay. The class given is functional. Conditions: MV4-11, 72 h. The essentials:
(§1)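 72 h antiproliferation assay, resazurin read-out for MV4-11 and MTT read-out for MDA-MB-453; values from at least two replicates.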

For assay [1], the target named is Cyclin-dependent kinase 7/ cyclin H (Homo sapiens, UniProt P50613). Description: (§2) Inhibition of CDK7/cyclin H (unknown origin) in presence of [gamma-33P]-ATP […]. The class given is protein-complex assay. Conditions: read-out: Ki(app).
Chain of Cyclin-dependent kinase 7/ cyclin H (P51946 whole entry): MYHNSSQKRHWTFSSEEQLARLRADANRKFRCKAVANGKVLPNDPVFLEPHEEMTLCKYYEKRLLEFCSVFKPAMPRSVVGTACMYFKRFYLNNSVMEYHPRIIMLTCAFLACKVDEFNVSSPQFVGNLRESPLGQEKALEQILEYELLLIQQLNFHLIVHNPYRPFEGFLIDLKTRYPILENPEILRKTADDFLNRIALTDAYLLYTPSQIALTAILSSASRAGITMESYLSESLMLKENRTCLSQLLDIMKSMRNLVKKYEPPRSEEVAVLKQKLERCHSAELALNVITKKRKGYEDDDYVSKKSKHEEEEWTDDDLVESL
Chain of Cyclin-dependent kinase 7/ cyclin H (P50613 whole entry): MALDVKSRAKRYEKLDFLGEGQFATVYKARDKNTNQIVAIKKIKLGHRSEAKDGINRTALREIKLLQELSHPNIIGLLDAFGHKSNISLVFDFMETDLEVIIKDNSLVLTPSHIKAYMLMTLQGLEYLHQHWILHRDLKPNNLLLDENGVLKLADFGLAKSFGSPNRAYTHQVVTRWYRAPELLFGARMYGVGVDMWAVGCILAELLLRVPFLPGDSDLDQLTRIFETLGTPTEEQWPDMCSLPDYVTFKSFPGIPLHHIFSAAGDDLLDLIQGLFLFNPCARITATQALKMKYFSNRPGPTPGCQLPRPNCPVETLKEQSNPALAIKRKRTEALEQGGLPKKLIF
Another assay deals with MDA-MB-453. Description: Growth inhibition of human MDA-MB-453 cells after 72 hrs by MTT assay. The conditions noted are these: MDA-MB-453, 72 h. The class given is functional. The essentials:
as §1
(In general: Tetrazolium dyes change colour on reduction, which living cells bring about.)

For assay [2], the target named is Cyclin-dependent kinase 1/cyclin B1 (Homo sapiens, UniProt P06493). Description: (§3) Inhibition of CDK1/cyclin B (unknown origin) in presence of [gamma-33P]-ATP […]. The class given is protein-complex assay. The conditions noted are these: read-out: Ki(app).
Chain of Cyclin-dependent kinase 1/cyclin B1 (P06493 whole entry): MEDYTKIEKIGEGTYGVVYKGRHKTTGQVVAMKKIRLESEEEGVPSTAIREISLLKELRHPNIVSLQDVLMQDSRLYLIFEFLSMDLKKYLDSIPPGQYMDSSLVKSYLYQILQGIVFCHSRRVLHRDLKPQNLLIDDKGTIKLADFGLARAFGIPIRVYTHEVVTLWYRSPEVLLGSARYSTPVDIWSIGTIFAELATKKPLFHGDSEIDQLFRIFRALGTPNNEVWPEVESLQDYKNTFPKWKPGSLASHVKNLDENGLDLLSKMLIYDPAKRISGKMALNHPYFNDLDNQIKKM
Chain of Cyclin-dependent kinase 1/cyclin B1 (P14635 whole entry, further chain): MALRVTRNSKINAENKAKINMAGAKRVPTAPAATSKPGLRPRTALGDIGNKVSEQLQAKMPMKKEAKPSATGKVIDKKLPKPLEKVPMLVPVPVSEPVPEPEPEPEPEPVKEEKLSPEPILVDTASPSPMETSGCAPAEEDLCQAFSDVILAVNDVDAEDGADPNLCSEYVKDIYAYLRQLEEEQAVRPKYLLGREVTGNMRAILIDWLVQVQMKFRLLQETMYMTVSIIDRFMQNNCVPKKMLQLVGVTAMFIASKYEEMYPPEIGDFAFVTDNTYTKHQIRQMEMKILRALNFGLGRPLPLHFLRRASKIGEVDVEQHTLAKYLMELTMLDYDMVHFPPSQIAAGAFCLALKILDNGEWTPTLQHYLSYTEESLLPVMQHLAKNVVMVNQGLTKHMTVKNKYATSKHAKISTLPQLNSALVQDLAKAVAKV
A further assay addresses CDK9/cyclin T1 (Homo sapiens, UniProt P50750). Description: Inhibition of CDK9/cyclin T1 (unknown origin) in presence of [gamma-33P]-ATP […]. The class given is protein-complex assay. Conditions: read-out: Ki(app).
In the next assay the target is CDK2/Cyclin A2 (Homo sapiens, UniProt P24941). Nature of the assay: Inhibition of CDK2/cyclin A (unknown origin) in presence of [gamma-33P]-ATP […]. Format: protein-complex assay. Conditions: read-out: Ki(app).
In another assay the target is CDK6/cyclin D3 (Homo sapiens, UniProt Q00534). Nature of the assay: Inhibition of CDK6/cyclin D3 (unknown origin) in presence of [gamma-33P]-ATP […]. Format: protein-complex assay. Conditions: read-out: Ki(app).
Chain of CDK6/cyclin D3 (P30281 whole entry): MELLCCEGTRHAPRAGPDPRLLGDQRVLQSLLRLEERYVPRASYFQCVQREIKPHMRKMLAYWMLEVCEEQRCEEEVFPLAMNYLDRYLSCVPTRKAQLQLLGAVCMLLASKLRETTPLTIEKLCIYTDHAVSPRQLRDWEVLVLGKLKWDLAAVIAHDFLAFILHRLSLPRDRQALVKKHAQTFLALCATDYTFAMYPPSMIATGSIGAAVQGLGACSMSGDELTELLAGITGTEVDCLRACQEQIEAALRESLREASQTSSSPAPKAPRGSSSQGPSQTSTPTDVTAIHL
Chain of CDK6/cyclin D3 (Q00534 whole entry): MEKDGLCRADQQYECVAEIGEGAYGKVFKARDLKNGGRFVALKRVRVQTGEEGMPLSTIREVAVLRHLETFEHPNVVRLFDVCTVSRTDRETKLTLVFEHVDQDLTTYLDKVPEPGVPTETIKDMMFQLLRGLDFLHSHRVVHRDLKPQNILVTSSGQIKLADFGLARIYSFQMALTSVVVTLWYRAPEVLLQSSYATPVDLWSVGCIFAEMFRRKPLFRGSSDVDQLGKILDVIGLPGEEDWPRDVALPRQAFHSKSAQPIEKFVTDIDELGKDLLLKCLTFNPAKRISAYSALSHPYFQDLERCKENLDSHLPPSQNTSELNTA
For assay [3], the target named is Cyclin-dependent kinase 4/cyclin D1 (Homo sapiens, UniProt P11802). Description: Inhibition of CDK4/cyclin D1 (unknown origin) in presence of [gamma-33P]-ATP […]. The conditions noted are these: read-out: Ki(app). The class given is protein-complex assay.
Chain of Cyclin-dependent kinase 4/cyclin D1 (P11802 whole entry): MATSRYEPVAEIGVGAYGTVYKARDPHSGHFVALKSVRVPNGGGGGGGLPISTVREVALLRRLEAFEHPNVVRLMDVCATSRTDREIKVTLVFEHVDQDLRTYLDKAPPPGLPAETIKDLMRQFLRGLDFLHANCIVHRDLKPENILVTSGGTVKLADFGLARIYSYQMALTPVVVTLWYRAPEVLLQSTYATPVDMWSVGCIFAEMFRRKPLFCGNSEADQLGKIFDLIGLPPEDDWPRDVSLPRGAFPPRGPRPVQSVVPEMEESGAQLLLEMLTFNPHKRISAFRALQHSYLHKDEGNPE
Chain of Cyclin-dependent kinase 4/cyclin D1 (P24385 whole entry, further chain): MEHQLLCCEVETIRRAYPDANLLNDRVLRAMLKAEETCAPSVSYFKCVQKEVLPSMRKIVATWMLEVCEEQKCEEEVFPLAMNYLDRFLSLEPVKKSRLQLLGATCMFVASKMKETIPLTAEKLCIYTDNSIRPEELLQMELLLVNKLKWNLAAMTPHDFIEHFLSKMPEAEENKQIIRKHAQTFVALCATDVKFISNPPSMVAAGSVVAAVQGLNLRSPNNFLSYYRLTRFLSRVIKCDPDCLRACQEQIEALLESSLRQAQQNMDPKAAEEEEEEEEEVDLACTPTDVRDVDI
In assay [4] the target is Cyclin-dependent kinase 7/ cyclin H (Homo sapiens) (UniProt P51946+P50613). The description is as §2. The class given is protein-complex assay.
In assay [5] the target is Cyclin-dependent kinase 1/cyclin B1 (Homo sapiens) (UniProt P06493+P14635). Described as §3. Format: protein-complex assay.
Chain of Cyclin-dependent kinase 1/cyclin B1 (Homo sapiens) (P06493 whole entry, looked up): as the sequence (P06493 whole entry) above
Chain of Cyclin-dependent kinase 1/cyclin B1 (Homo sapiens) (P14635 whole entry, looked up): as the sequence (P14635 whole entry, further chain) above

Activity calls are given as the source filed them. The calls are words filed in the database; no cut-off is given here.

Chain of CDK9/cyclin T1 (O60563 whole entry): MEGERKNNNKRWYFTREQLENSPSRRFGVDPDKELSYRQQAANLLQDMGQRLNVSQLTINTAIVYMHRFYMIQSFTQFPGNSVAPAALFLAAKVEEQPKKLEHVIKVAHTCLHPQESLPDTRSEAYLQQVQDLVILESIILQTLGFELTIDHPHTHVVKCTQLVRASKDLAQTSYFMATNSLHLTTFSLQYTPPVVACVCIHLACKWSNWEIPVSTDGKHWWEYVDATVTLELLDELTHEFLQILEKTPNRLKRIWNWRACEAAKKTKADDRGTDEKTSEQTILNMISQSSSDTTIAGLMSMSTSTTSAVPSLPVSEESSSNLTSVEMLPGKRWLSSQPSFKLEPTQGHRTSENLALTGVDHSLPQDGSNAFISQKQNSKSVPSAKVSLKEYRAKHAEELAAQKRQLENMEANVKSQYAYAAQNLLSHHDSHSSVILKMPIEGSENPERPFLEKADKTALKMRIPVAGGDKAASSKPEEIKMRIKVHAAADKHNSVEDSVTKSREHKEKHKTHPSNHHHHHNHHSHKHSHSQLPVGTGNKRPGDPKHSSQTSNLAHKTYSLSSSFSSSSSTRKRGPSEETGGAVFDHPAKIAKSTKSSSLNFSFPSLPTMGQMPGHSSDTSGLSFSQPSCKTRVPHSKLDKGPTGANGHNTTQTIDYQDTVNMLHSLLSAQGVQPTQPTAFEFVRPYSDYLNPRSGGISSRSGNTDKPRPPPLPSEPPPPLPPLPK
Chain of CDK9/cyclin T1 (P50750 whole entry): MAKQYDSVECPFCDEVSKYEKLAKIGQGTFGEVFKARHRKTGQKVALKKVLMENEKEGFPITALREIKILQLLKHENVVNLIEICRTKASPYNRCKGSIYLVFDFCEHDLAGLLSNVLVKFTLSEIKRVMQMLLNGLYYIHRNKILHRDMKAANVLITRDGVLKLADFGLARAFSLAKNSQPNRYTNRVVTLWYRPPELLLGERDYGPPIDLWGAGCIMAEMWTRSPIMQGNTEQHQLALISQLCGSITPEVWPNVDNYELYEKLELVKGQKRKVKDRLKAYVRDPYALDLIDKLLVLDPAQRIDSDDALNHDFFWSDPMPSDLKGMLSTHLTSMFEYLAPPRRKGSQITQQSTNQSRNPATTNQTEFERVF

As for `Cc1nc(N(C)C2CCCC2)sc1-c1ccnc(Nc2ccc(N3CCNCC3)cn2)n1`, the results for the GI50 with MV4-11 and in the assay with MDA-MB-453 were 0.285 µM and 0.402 µM, respectively. Moreover, the Ki in [1] was 3.2 µM.

For `Cc1nc(NC(C)C)sc1-c1ccnc(Nc2ccc(N3CCN(C)CC3)cn2)n1`, the results for the GI50 in the assay with MV4-11 and in the assay with MDA-MB-453 were 0.075 µM and 0.618 µM, respectively. Moreover, in assay [1], the Ki turned out to be 0.76 µM.

Turning to `Cc1nc(N(C2CCCC2)C2CCCC2)sc1-c1ccnc(Nc2ccc(N3CCNCC3)cn2)n1`, the GI50 stood at 0.714 µM with MV4-11 and 0.373 µM with MDA-MB-453. For the same compound, the Ki in assay [2] was more than 5 µM; on CDK9/cyclin T1, more than 5 µM; at CDK2/Cyclin A2, more than 5 µM; in assay [1], more than 5 µM; on CDK6/cyclin D3, 0.539 µM; in assay [3] it was 0.071 µM.

With `CC(=O)N1CCN(c2ccc(Nc3ncc(F)c(-c4sc(NC5CCCC5)nc4C)n3)nc2)CC1`, the GI50 in the assay on MV4-11 stood at 0.015 µM; in the assay with MDA-MB-453, 8.11 µM. Also, the Ki in [2] and in [1] was more than 5 µM in each case.

For the compound `Cc1nc(NC(C)C)sc1-c1ccnc(Nc2ccc(N3CCOCC3)cn2)n1`, the GI50 with MV4-11 amounted to 0.032 µM; in the assay on MDA-MB-453, 0.115 µM. In addition, the Ki (in assay [2]; on CDK9/cyclin T1; in [1]) was more than 5 µM throughout.

Turning to `Cc1nc(N(C)c2ccccc2)sc1-c1ccnc(Nc2ccc(N3CCN(C)CC3)cn2)n1`, the GI50 in the assay on MV4-11 was 0.421 µM; in the assay with MDA-MB-453, 0.15 µM. Further, the Ki in assay [2] and in assay [1] was more than 5 µM in each case.

For the compound `Cc1nc(NC2CCCC2)sc1-c1ccnc(Nc2ccc(N3CCC(N)CC3)cn2)n1`, the values for the GI50 in the assay with MV4-11 and in the assay on MDA-MB-453 were 0.013 µM and 0.055 µM, respectively. The Ki in [1] was 1.19 µM.

For `O=CN1CCN(c2ccc(Nc3nccc(-c4sc(NC5CCCC5)nc4C(F)(F)F)n3)nc2)CC1`, the figures for the GI50 in the assay with MV4-11 and in the assay with MDA-MB-453 were 0.004 µM and 0.336 µM, respectively. Moreover, the Ki at CDK9/cyclin T1 is more than 5 µM; in [1] it was 1.9 µM.

Turning to `CC(=O)N1CCN(c2ccc(Nc3nccc(-c4sc(N(C)C5CCCC5)nc4C)n3)nc2)CC1`, the GI50 in the assay on MV4-11 is 0.328 µM; in the assay on MDA-MB-453, 6.86 µM. Further, at CDK9/cyclin T1, the Ki was more than 5 µM. The “Ki(app)” value in assay [4] was “inactive”.

For the compound `CC(=O)N1CCN(c2ccc(Nc3nccc(-c4sc(NC5CCCC5)nc4C)n3)nc2)CC1`, the GI50 in the assay with MV4-11 stood at 0.024 µM; in the assay on MDA-MB-453, 0.591 µM. For the same compound, the Ki in [1] stood at 3.45 µM.

`CCN1CCN(Cc2ccc(Nc3nccc(-c4sc(NC5CCCC5)nc4C)n3)nc2)CC1`: the GI50 was 0.019 µM with MV4-11 and 0.069 µM in the assay with MDA-MB-453. The Ki in assay [2] was more than 5 µM; in [1], 0.211 µM.

As for `CC(=O)N1CCN(c2ccc(Nc3nccc(-c4sc(NC5CCCC5)nc4C(F)(F)F)n3)nc2)CC1`, the figures for the GI50 in the assay on MV4-11 and in the assay on MDA-MB-453 were 0.012 µM and 0.077 µM, respectively. Further, the Ki was more than 5 µM on CDK9/cyclin T1 and 2.61 µM in assay [1].

For the compound `CN1CCN(c2ccc(Nc3nccc(-c4sc(NC5CCCC5)nc4C(F)(F)F)n3)nc2)CC1`, the GI50 with MV4-11 turned out to be 0.001 µM; in the assay with MDA-MB-453, 0.42 µM. In addition, the Ki in assay [1] was 0.189 µM.

For `CCN1CCN(c2ccc(Nc3ncc(F)c(-c4sc(NC5CCCC5)nc4C)n3)nc2)CC1`, the GI50 with MV4-11 is 0.013 µM; in the assay with MDA-MB-453, 0.066 µM. Besides, the “Ki(app)” value in [5] was “inactive”. The Ki is more than 5 µM on CDK9/cyclin T1 and 0.685 µM in assay [1].

`Cc1nc(NC2CCCC2)sc1-c1nc(Nc2ccc(N3CCOCC3)cn2)ncc1F`: the figures for the GI50 with MV4-11 and in the assay on MDA-MB-453 were 0.29 µM and 1.44 µM, respectively. Moreover, the Ki in [2] was 4.35 µM; at CDK9/cyclin T1, more than 5 µM; in [1], more than 5 µM.

Regarding `CCN1CCN(c2ccc(Nc3nccc(-c4sc(NC5CCCC5)nc4C)n3)nc2)CC1`, the GI50 in the assay with MV4-11 was 0.009 µM; in the assay with MDA-MB-453 it was 0.287 µM. Also, in [1], the Ki worked out at 0.78 µM.

Turning to `CC(=O)N1CCN(c2ccc(Nc3nccc(-c4sc(NC(C)C)nc4C)n3)nc2)CC1`, the GI50 in the assay on MV4-11 is 2.07 µM; with MDA-MB-453, 0.344 µM. For the same compound, in [1], the Ki worked out at 4.39 µM.

As for `Cc1nc(NC2CCCC2)sc1-c1nc(Nc2ccc(N3CCCNCC3)cn2)ncc1F`, the GI50 with MV4-11 is 0.029 µM; in the assay on MDA-MB-453 it was 0.083 µM. In addition, the results for the Ki in assay [2] and in assay [1] were more than 5 µM and 0.815 µM, respectively.

Turning to `Cc1nc(N(C)C2CCCC2)sc1-c1ccnc(Nc2ccc(N3CCN(C)CC3)cn2)n1`, the GI50 in the assay on MV4-11 was 0.02 µM; with MDA-MB-453 it was 3.36 µM. The Ki in [2] and in assay [1] was more than 5 µM throughout.

Take `FC(F)(F)c1nc(NC2CCCC2)sc1-c1ccnc(Nc2ccc(N3CCNCC3)cn2)n1`: the GI50 with MV4-11 was determined as 0.002 µM; in the assay with MDA-MB-453, 0.081 µM. Also, the Ki in [1] is 0.194 µM.

Consider `CCN1CCN(Cc2ccc(Nc3ncc(F)c(-c4sc(NC5CCCC5)nc4C)n3)nc2)CC1` [ULECACICLIB], for which the GI50 in the assay with MV4-11 was found to be 0.01 µM; in the assay on MDA-MB-453 it was 0.622 µM. The “Ki(app)” value in assay [5] was “inactive”. Also, the Ki in [1] came out at 0.63 µM.

In the case of `Cc1nc(NC2CCCC2)sc1-c1ccnc(Nc2ccc(N3CCN(C)CC3)cn2)n1`, the figures for the GI50 in the assay on MV4-11 and in the assay with MDA-MB-453 were 0.009 µM and 0.13 µM, respectively. The Ki in assay [1] is 0.865 µM.

Take `FC(F)(F)c1nc(NC2CCCC2)sc1-c1ccnc(Nc2ccc(N3CCOCC3)cn2)n1`: the GI50 worked out at 0.069 µM with MV4-11 and 0.415 µM with MDA-MB-453. The “Ki(app)” value in [5] and in assay [4] was “inactive” in each case. Besides, at CDK9/cyclin T1, the Ki is more than 5 µM.

In the case of `Cc1nc(NC2CCCC2)sc1-c1ccnc(Nc2ccccn2)n1`, the values for the GI50 with MV4-11 and in the assay with MDA-MB-453 were 0.3 µM and 4.38 µM, respectively. Further, the Ki at CDK9/cyclin T1 is more than 5 µM.

As for `Cc1nc(NC2CCCC2)sc1-c1nc(Nc2ccc(N3CCN(S(C)(=O)=O)CC3)cn2)ncc1F`, the values for the GI50 in the assay with MV4-11 and in the assay with MDA-MB-453 were 2.63 µM and 2.81 µM, respectively. The “Ki(app)” value in assay [5] and in assay [4] was “inactive” in each case. Moreover, the Ki at CDK9/cyclin T1 was more than 5 µM.

With `Cc1nc(Nc2ccccc2)sc1-c1ccnc(Nc2ccc(N3CCNCC3)cn2)n1`, the GI50 came to 0.056 µM in the assay with MV4-11 and 0.279 µM in the assay with MDA-MB-453. Also, the Ki is more than 5 µM at CDK2/Cyclin A2 and 1.66 µM in assay [1].

In the case of `Cc1nc(NC(C)C)sc1-c1ccnc(Nc2ccc(N3CCCNCC3)cn2)n1`, the GI50 with MV4-11 is 0.255 µM; in the assay with MDA-MB-453 it was 0.938 µM. For the same compound, the Ki in assay [2] was more than 5 µM; in assay [1], 1.16 µM.

With `Cc1nc(NC2CCCC2)sc1-c1ccnc(Nc2ccc(N3CCCCC3)cn2)n1`, the GI50 in the assay on MV4-11 is 0.191 µM; with MDA-MB-453, 7.04 µM. Also, the “Ki(app)” value in assay [5] and in assay [4] was “inactive” in each case. The Ki at CDK9/cyclin T1 and at CDK2/Cyclin A2 was more than 5 µM throughout.

`Cc1nc(NC(C)C)sc1-c1ccnc(Nc2ccc(N3CCNCC3)cn2)n1`: the GI50 is 0.093 µM in the assay with MV4-11 and 0.031 µM in the assay on MDA-MB-453. Besides, the Ki in assay [1] was 0.775 µM.

Regarding `Cc1nc(NC2CCCC2)sc1-c1ccnc(Nc2ccc(N3CCCNCC3)cn2)n1`, the GI50 with MV4-11 is 0.029 µM; in the assay with MDA-MB-453 it was 0.102 µM. The Ki in [1] amounted to 0.282 µM.

Regarding `Cc1nc(NC2CCCC2)sc1-c1ccnc(Nc2ccc(N3CCN(S(C)(=O)=O)CC3)cn2)n1`, the GI50 was 0.176 µM in the assay with MV4-11 and 0.215 µM in the assay on MDA-MB-453. Besides, the Ki stood at 1.1 µM in [2]; 1.32 µM on CDK9/cyclin T1; 0.077 µM on CDK2/Cyclin A2; 2.64 µM in [1]; 0.055 µM at CDK6/cyclin D3; 0.007 µM in assay [3].

With `Cc1nc(NC2CCCC2)sc1-c1nc(Nc2ccc(N3CCNCC3)cn2)ncc1F`, the GI50 in the assay on MV4-11 turned out to be 0.053 µM; with MDA-MB-453, 0.78 µM. For the same compound, the Ki in [1] was 0.79 µM.
